In ChEMBL document CHEMBL2396536, “Curcuminoids block TGF-β signaling in human breast cancer cells and limit osteolysis in a murine model of breast cancer bone metastasis” (J Nat Prod, 2013):
Calls of active or inactive are those of the source. The rule behind the calls is not given here.

Test system: MDA-MB-231
Assay: Inhibition of osteolytic bone metastases in human MDA-MB-231 cells xenografted in athymic nude mouse left cardiac ventricle assessed as effect on tumor burden at 25 to 50 mg/kg, ip administered every other day for 3 weeks by histological analysis
Format: functional, organism-based
Settings: Heart left ventricle
Method in brief: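 Intracardiac MDA-MB-231 model in female nude mice, dosed ip every other day for 21 days, n = 11/group. Hindlimbs harvested day 21, formalin-fixed and EDTA-decalcified. Tumor area measured blinded on mid-sagittal 5 μm H&E sections of tibiae and femora at 10x magnification.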

SMILES | inhibition
COc1cc(/C=C/C(=O)CC(=O)/C=C/c2ccc(O)c(OC)c2)ccc1O [CURCUMIN] | inactive

Test system: Mus musculus
Assay: Toxicity in human MDA-MB-231 cells xenografted athymic nude mouse left cardiac ventricle assessed as effect on spleen weight at 25 mg/kg, ip administered every other day for 3 weeks (reference value: 0.134 +/- 0.02 gram)
Format: organism-based
Design: dose 25 mg/kg, route intraperitoneal
Settings: in vivo, 504 h

SMILES | Activity [g]
COc1cc(/C=C/C(=O)CC(=O)/C=C/c2ccc(O)c(OC)c2)ccc1O [CURCUMIN] | 0.129

Test system: Mus musculus
Assay: Toxicity in human MDA-MB-231 cells xenografted athymic nude mouse left cardiac ventricle assessed as effect on hematocrit at 50 mg/kg, ip administered every other day for 3 weeks (reference value: 30.2 +/- 1.5%)
Format: organism-based, Heart
Design: dose 50 mg/kg, route intraperitoneal
Settings: in vivo, 504 h

SMILES | Activity [%]
COc1cc(/C=C/C(=O)CC(=O)/C=C/c2ccc(O)c(OC)c2)ccc1O [CURCUMIN] | 31.1

Test system: MDA-MB-231
Assay: Inhibition of TGF-beta-induced PTHrP secretion in human MDA-MB-231 cells at 100 uM treated 4 hrs before TGF-beta challenge measured after 24 hrs by radioimmunoassay
Format: functional, cell-based
Settings: not given
Method in brief: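 MDA-MB-231 plated at 5 × 10^4 cells/cm2 and held overnight in DMEM with 10% FBS. Pre-treated 4 h with compound (0.1–100 μM in methods; 0.1–300 μM in legend) in 2% FBS, then recombinant human TGF-β1 (5 ng/mL) or medium alone for 24 h. PTHrP measured in conditioned media by radioimmunoassay, n = 4 wells/group. IC50 from four-parameter logistic fit.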

SMILES | inhibition
COc1cc(/C=C/C(=O)CC(=O)/C=C/c2ccc(O)c(OC)c2)ccc1O [CURCUMIN] | Active

Test system: Mus musculus
Assay: Toxicity in human MDA-MB-231 cells xenografted athymic nude mouse left cardiac ventricle assessed as effect on liver weight at 25 mg/kg, ip administered every other day for 3 weeks (reference value: 1 +/- 0.10 gram)
Format: organism-based, Heart
Design: dose 25 mg/kg, route intraperitoneal
Settings: in vivo, 504 h

SMILES | Activity [g]
COc1cc(/C=C/C(=O)CC(=O)/C=C/c2ccc(O)c(OC)c2)ccc1O [CURCUMIN] | 0.987

Test system: Mus musculus
Assay: Toxicity in human MDA-MB-231 cells xenografted athymic nude mouse left cardiac ventricle assessed as effect on white blood cells at 50 mg/kg, ip administered every other day for 3 weeks (reference value: 5.84 +/- 1.3 K/uL)
Settings: in vivo, 504 h

SMILES | Activity [K/uL]
COc1cc(/C=C/C(=O)CC(=O)/C=C/c2ccc(O)c(OC)c2)ccc1O [CURCUMIN] | 6.83

Test system: Mus musculus
Assay: Toxicity in human MDA-MB-231 cells xenografted athymic nude mouse left cardiac ventricle assessed as effect on spleen weight at 50 mg/kg, ip administered every other day for 3 weeks (reference value: 0.134 +/- 0.02 gram)
Format: organism-based
Design: dose 50 mg/kg, route intraperitoneal
Settings: in vivo, 504 h

SMILES | Activity [g]
COc1cc(/C=C/C(=O)CC(=O)/C=C/c2ccc(O)c(OC)c2)ccc1O [CURCUMIN] | 0.139

Test system: MDA-MB-231
Assay: Inhibition of osteolytic bone metastases in human MDA-MB-231 cells xenografted in athymic nude mouse left cardiac ventricle assessed as reduction in lytic bone lesion area at 25 to 50 mg/kg, ip administered every other day for 3 weeks measured on day 16 relative to control
Format: functional, Heart left ventricle
Settings: dose mg/kg 25-50; route intraperitoneal
Method in brief: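 Four-week female athymic nude mice inoculated with 1 × 10^5 MDA-MB-231 cells in 0.1 mL PBS into the left cardiac ventricle. Dosed ip at 25 or 50 mg/kg or vehicle every other day from day 1 for 21 days, n = 11/group. Lytic lesion area quantified on radiographs on days 12, 16 and 21. Two-way ANOVA with Bonferroni.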

SMILES | inhibition (INH) [%]
COc1cc(/C=C/C(=O)CC(=O)/C=C/c2ccc(O)c(OC)c2)ccc1O [CURCUMIN] | 51

Biological target: Mothers against decapentaplegic homolog 3 (Homo sapiens) (UniProt P84022)
Sequence (P84022 2-425 limits assumed): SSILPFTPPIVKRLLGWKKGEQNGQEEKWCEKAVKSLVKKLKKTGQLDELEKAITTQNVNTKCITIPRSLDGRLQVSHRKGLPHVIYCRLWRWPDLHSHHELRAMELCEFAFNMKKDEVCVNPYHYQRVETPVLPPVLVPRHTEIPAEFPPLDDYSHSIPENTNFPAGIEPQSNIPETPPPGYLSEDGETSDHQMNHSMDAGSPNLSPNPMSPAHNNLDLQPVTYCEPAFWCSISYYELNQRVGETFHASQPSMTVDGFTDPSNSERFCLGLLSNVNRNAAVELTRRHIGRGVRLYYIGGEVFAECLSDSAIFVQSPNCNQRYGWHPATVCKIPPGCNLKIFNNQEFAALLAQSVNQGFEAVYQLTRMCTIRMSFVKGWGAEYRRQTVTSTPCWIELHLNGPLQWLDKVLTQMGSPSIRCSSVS
Assay: Inhibition of TGF-beta-induced Smad3 phosphorylation in human MDA-MB-231 cells treated 12 hrs before TGF-beta challenge measured after 1 hr by Western blotting
Format: cell-based
Settings: not given
Method in brief: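 Subconfluent MDA-MB-231 pre-treated 12 h with compound (80 μM), then TGF-β (5 ng/mL) for 1 h. RIPA whole-cell lysates (18 μg) run on SDS-PAGE and transferred to PVDF. Probed with rabbit anti-phospho-Smad2, phospho-Smad3, phospho-p38 or Ets-1 (1:1000, overnight, 4 °C). β-actin used as loading control. Chemiluminescent detection; three independent experiments.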

SMILES | inhibition
COc1cc(/C=C/C(=O)CC(=O)/C=C/c2ccc(O)c(OC)c2)ccc1O [CURCUMIN] | Active

Test system: MDA-MB-231
Assay: Inhibition of osteolytic bone metastases in human MDA-MB-231 cells xenografted in athymic nude mouse left cardiac ventricle assessed as reduction of bone-tumor interface at 50 mg/kg, ip administered every other day for 3 weeks
Format: functional
Settings: MDA-MB-231, Heart left ventricle, 504 h, route intraperitoneal
Method in brief: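 Intracardiac MDA-MB-231 model in nude mice, dosed ip every other day for 21 days. Mid-sagittal tibia and femur sections TRAP-stained. TRAP+ multinucleated (>3 nuclei) cells counted at 40x along the tumor-bone interface. Expressed as osteoclasts per mm of interface.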

SMILES | inhibition in vivo at 50 mg/kg [%]
COc1cc(/C=C/C(=O)CC(=O)/C=C/c2ccc(O)c(OC)c2)ccc1O [CURCUMIN] | 48

Test system: Mus musculus
Assay: Toxicity in human MDA-MB-231 cells xenografted athymic nude mouse left cardiac ventricle assessed as effect on alanine aminotransferase at 50 mg/kg, ip administered every other day for 3 weeks (reference value: 7.04 +/- 2.2 U/L)
Format: organism-based, Heart
Design: dose 50 mg/kg, route intraperitoneal
Settings: in vivo, 504 h

SMILES | Activity [U/L]
COc1cc(/C=C/C(=O)CC(=O)/C=C/c2ccc(O)c(OC)c2)ccc1O [CURCUMIN] | 5.02

Test system: Mus musculus
Assay: Toxicity in human MDA-MB-231 cells xenografted athymic nude mouse left cardiac ventricle assessed as effect on bone-forming osteoblast cell at 25 to 50 mg/kg, ip administered every other day for 3 weeks
Format: organism-based, Heart
Design: dose 25-50 mg/kg, route intraperitoneal
Settings: in vivo, 504 h

SMILES | Activity
COc1cc(/C=C/C(=O)CC(=O)/C=C/c2ccc(O)c(OC)c2)ccc1O [CURCUMIN] | Non-toxic

Test system: Mus musculus
Assay: Toxicity in human MDA-MB-231 cells xenografted athymic nude mouse left cardiac ventricle assessed as effect on platelets at 50 mg/kg, ip administered every other day for 3 weeks (reference value: 513 +/- 54 K/uL)
Format: organism-based, Heart
Design: dose 50 mg/kg, route intraperitoneal
Settings: in vivo, 504 h

SMILES | Activity [K/uL]
COc1cc(/C=C/C(=O)CC(=O)/C=C/c2ccc(O)c(OC)c2)ccc1O [CURCUMIN] | 589

Test system: MDA-MB-231
Assay: Inhibition of osteolytic bone metastases in human MDA-MB-231 cells xenografted in athymic nude mouse left cardiac ventricle assessed as improvement in body weight at 25 to 50 mg/kg, ip administered every other day for 3 weeks measured on day 16 relative to vehicle-treated control
Format: functional, organism-based
Settings: Heart left ventricle

SMILES | Activity
COc1cc(/C=C/C(=O)CC(=O)/C=C/c2ccc(O)c(OC)c2)ccc1O [CURCUMIN] | Active

Test system: MDA-MB-231
Assay: Inhibition of TGF-beta-induced Ets-1 expression in human MDA-MB-231 cells treated 12 hrs before TGF-beta challenge measured after 1 hr by Western blotting
Settings: not given

SMILES | inhibition
COc1cc(/C=C/C(=O)CC(=O)/C=C/c2ccc(O)c(OC)c2)ccc1O [CURCUMIN] | Active
